Compounds with a hit are over-represented: about 3.9% of the library has one in this group of screens.
Jurkat NFkB inh = inhibitors of induced NF-kB luciferase reporter, primary screen, TCR NF-kB activation inhibitor project, cell-based, luminescence, uHTS | Jurkat, PMA/ionomycin-induced NF-kB luciferase reporter | inhibition, % at 4 µM | hit rate 0.53% among 330,000 | AID 435003, 2010; in the data active = inhibition above about 50%
CHOP UPR activ = activators of apoptotic CHOP UPR arm, primary screen, cell-based, CHO-CHOP luciferase reporter, luminescence, uHTS. UPR activation; percent of tunicamycin response over DMSO baseline. activation, % at 10 µM. hit rate 0.34% among 330,000. AID 449763, 2010;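 active = at 10 µM dose, activation of 40% or more, normalized to positive control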
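Assay system: CHO-CHOP cells, stable luciferase reporter of PERK-eIF2a-CHOP signalling / Buffer or medium: F12 plus 10% serum / Compound dosing: one dose, 10 µM in 0.5% DMSO / Times: 6 h compound treatment, 37 °C / Technique: luciferase luminescence / Read-out: % reporter activation, DMSO baseline versus tunicamycin full activation / Benchmarks: tunicamycin and DMSO controls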
UPR XBP1 act = activators of adaptive XBP1 UPR arm, primary screen, cell-based, CHO-XBP1 luciferase reporter, luminescence, uHTS; IRE1-XBP1 UPR activation; percent of tunicamycin response, DMSO as zero; hit rate 0.33% among 330,000; activation, % at 20 µM;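 active = versus positive control, 20 µM dose yields 30% or more activation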
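Material: CHO cell line with stable XBP1 luciferase reporter; buffer or medium: F12 medium containing 10% fetal bovine serum; compound: single point, 20 µM final compound, 1% DMSO; incubation: 6 h treatment, 37 °C; measured by: glow luminescence from Steady-Glo reagent; evaluation: activation, % of tunicamycin; control set: tunicamycin high, DMSO low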
697 NFkB inh = inhibitors of PMA/ionomycin-induced NF-kB reporter, 697 cells, primary screen, B-cell NF-kB inhibitor project, cell-based, luminescence, uHTS; 697 B-cell NF-kB luciferase reporter, 16 h; inhibition, % at 4 µM; hit rate 0.33% among 330,000; in the data active = inhibition above about 35%
CHOP inhibitor = inhibitors of CHOP promoter induction, primary screen, cell-based, unfolded protein response, luciferase reporter; inhibition, % at 10 µM; CHO-K1 CHOP-promoter luciferase, tunicamycin-induced, 15-18 h; hit rate 3.8% among 220,000;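 active = compounds that reduced the stress-induced luciferase reporter signal by more than about 70% of percent inhibition, limit read from the data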
Gli-Sufu block = Gli-Sufu pathway antagonists, primary screen, luciferase luminescence, Sufu-KO-LIGHT cells, uHTS | Sufu-KO-LIGHT fibroblasts, Gli luciferase reporter luminescence | inhibition, % at 5 µM | hit rate 0.74% among 340,000 | AID 588413, 2011;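 active = inhibition above about 55%, limit read from the data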
Of the large screens only hits and unclear results are named; the others gave an inactive call.

CC1CCc2nc(NC(=O)CN3CCN(Cc4ccc5c(c4)OCO5)CC3)sc2C1 (centres undefined)	CHOP inhibitor 82
O=C(Nc1cccc(C(F)(F)F)c1)c1cccnc1NCCc1ccccc1	CHOP inhibitor 75
CSC1=NCCCN1C(=O)c1c(-c2ccccc2Cl)noc1C	none
C[C@H](CO)N1C[C@H](C)[C@@H](CN(C)C(=O)NC2CCCCC2)Oc2c(NC(=O)C3CC3)cccc2C1=O	none (no result: CHOP inhibitor)
Clc1ccc(OCc2nnc(SCc3nnc(-c4ccccc4)o3)o2)c(Cl)c1	CHOP inhibitor 77
COc1ccc([C@@H]2[C@@H]3C(=O)N(C(C)(C)C)C(=O)[C@@H]3[C@]3(C)C(=O)N(c4cccc(Cl)c4)C(=O)N23)cc1	none (no result: CHOP inhibitor)
COc1ccc(Cl)c(N2CCN(CCCNC(=O)Nc3ccc(C)cc3)CC2)c1	CHOP inhibitor 83
CCOc1cc(NC(=O)C2CCCCC2)c(OCC)cc1NC(=O)c1ccco1	CHOP inhibitor 84
O=c1cc(Nc2ccc3c(c2)OCO3)[nH]c(=O)n1-c1ccc(Br)cc1	CHOP inhibitor 77
COc1cc(OC)cc(C(=O)Nc2ccc(S(=O)(=O)Nc3ccccn3)cc2)c1	none (no result: CHOP inhibitor)
CCC1Oc2ccc(C)cc2N(Cc2cccc(C)c2)C1=O (centres undefined)	CHOP inhibitor 96
Cc1ccc(-n2cc(C(=O)c3ccc(N4CCN(C)CC4)cc3)nn2)cc1Cl	CHOP inhibitor 70
O=C(Oc1cccc2cccnc12)c1ccc(N2C(=O)C3C4CCC(C4)C3C2=O)cc1 (centres undefined)	none
COc1ccc(C(=O)NC2CCN(CC(=O)N3CCCCC3)CC2)cc1	none (no result: CHOP inhibitor)
CN(Cc1ccccn1)Cc1nc(Cc2ccccc2Cl)no1	none
O=C(COc1ccc(Br)cc1Br)NC(=O)NC1CCCC1	CHOP inhibitor 87.2
FC(F)(F)c1cc(Sc2ccccc2)nc(-c2ccccn2)n1	CHOP inhibitor 71
CCn1cc(CN2CCc3c([nH]c4ccccc34)C2c2ccc(F)c(OC)c2)c(C)n1 (centres undefined)	CHOP inhibitor 70
CCCCn1c(N)c(N(CC)C(=O)C2=COCCO2)c(=O)[nH]c1=O	none (no result: CHOP inhibitor)
O=C(NCCN1C(=O)S/C(=C\c2ccc(Cl)c(Cl)c2)C1=O)C1COc2ccccc2O1 (centres undefined)	none
Cc1ccc(NC(=O)CSc2nc3[nH]ncc3c(=O)[nH]2)cc1Cl	none (no result: CHOP inhibitor)
COc1cc(-c2noc(CCC(N)=O)n2)cc(OC)c1OC	none (no result: Gli-Sufu block)
CCn1cc(Cl)c(C(=O)Nc2cccc(CN3CCOCC3)c2)n1	none (no result: CHOP inhibitor)
COc1ccc(-c2cc(C(=O)Nc3cc(Br)ccc3O)no2)cc1	none (no result: CHOP inhibitor)
COCCn1c(=O)c2ccccc2c2ccccc2c1=O	none
O=C(Nc1ccc(N2CCN(C(=O)c3ccc(Cl)cc3)CC2)cc1)c1ccc(Br)o1	CHOP inhibitor 76.7
CCOC(=O)c1c(-c2ccc(F)cc2)csc1NC(=O)C1CCCO1 (centres undefined)	CHOP inhibitor 75.0
Cc1ccc(S(=O)(=O)NCC(=O)Nc2ccc(C(F)(F)F)cc2)cc1	CHOP inhibitor 92
Cc1ccc(-c2cc(C(=O)N/N=C/c3ccco3)n[nH]2)s1	none
O=C(Cc1ccccc1Cl)Nc1cc(S(=O)(=O)N2CCOCC2)ccc1N1CCOCC1	none (no result: CHOP inhibitor)
O=C(Cc1cn(-c2ccccc2)nc1-c1ccccc1)N1CCCCC1	none (no result: CHOP inhibitor)
CCCCN(C(=O)c1cccc(S(=O)(=O)N2CC(C)OC(C)C2)c1)c1c(N)n(CC(C)C)c(=O)[nH]c1=O (centres undefined)	none (no result: CHOP inhibitor)
